Rows were chosen to be rich in hits. Some 2.8% of all compounds tested hit in one or more screens of this group.
E-selectin induc – E-selectin induction in HUVECs, primary screen, imaging, HUVEC, immunofluorescence imaging, single point; P16581; normalized: neutral wells 0, TNF-alpha wells 100; activation, % at 7.58 µM; 0.37% of 260,000 active; AID 686992, 2013;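 active = mean E-selectin-positive cell signal at least 10% of the positive control, reached in at least 60% of replicates, without over 20% cell loss; inconclusive = no rule given, readout overlaps actives, possibly toxicity-flagged; inactive = the rest, including those meeting only one limit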
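System: HUVEC / Compound: single concentration / Signal: immunofluorescence imaging / Read-out: percent E-selectin-positive cells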
SIRT5 inh – SIRT5 desuccinylase inhibitors, primary screen, biochemical, fluorescence imaging, single point, set 5; AID 652115, 2013; inhibition, % at 15 µM; Purified SirT5, succinyl-peptide AMC, trypsin-coupled fluorescence; 1.1% of 330,000 active; NAD-dependent protein deacylase sirtuin-5, mitochondrial (Homo sapiens), Q9NXA8; in the data active = inhibition above about 15%; inconclusive = no clear call, values can overlap the other calls
Target sequence (Q9NXA8 whole entry, looked up): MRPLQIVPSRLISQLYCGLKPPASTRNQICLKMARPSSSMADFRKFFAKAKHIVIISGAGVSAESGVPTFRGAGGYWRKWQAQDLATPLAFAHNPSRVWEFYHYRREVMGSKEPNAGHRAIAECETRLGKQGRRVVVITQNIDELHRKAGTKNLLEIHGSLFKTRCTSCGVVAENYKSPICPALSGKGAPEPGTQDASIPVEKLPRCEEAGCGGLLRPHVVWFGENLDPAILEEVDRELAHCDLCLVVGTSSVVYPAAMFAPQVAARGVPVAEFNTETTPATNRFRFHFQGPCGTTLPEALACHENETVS
DENV2 CPE rescue – inhibitors of DENV2 cytopathic effect, primary screen, cell-based, plate reader, single concentration; 1.7% of 350,000 active; DENV2-infected cells, cytopathic effect rescue; CPE inhibition, % at 9.99 µM; in the data active = CPE inhibition above about 20%, passing the limit was not always enough; inconclusive = no clear call, values can overlap the other calls; tested in BHK-21 cells;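 also: 0% = median of neutral control wells and 100% = median of positive control wells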
* hit, by the source's call; u = inconclusive; x = not tested or not shown.

SMILES	E-selectin induc	SIRT5 inh	DENV2 CPE rescue
COCC(=O)Nc1ccc2c(c1)OC[C@@H](C)N(Cc1cncnc1)C[C@@H](C)[C@@H](OC)CN(C)C2=O	0	x	x
O=C(C1CC1)N1CC[C@@H]2[C@H]1c1cc(C#Cc3ccc(F)cc3)ccc1N[C@@H]2CO	1	x	27*
COc1cccc(-c2ccc([C@@H]3[C@H]4CN(C(=O)C5CC5)CC(=O)N4[C@H]3CO)cc2)c1	0	-1	15
Cc1occc1C(=O)Nc1cc(S(=O)(=O)N2CCOCC2)ccc1OC(C)C	x	0	-5
Cc1ccc(C(=O)c2ncc[nH]2)cc1	0	x	52*
OC(COC(c1ccc(F)cc1)c1ccc(F)cc1)CN1CCCC1 (stereo not drawn)	0	-2	41*
O=C(C[C@@H]1C[C@H]2c3cc(NC(=O)Nc4ccccc4)ccc3O[C@H]2[C@H](CO)O1)NCc1ccncc1	0	3	9
O=C(CCNC(=O)OCC1c2ccccc2-c2ccccc21)NOCc1ccccc1	x	-3	29*
C[C@H](CO)N1C[C@H](C)[C@H](CN(C)C(=O)Nc2cccc3ccccc23)OCCCC[C@H](C)Oc2ccc(NC(=O)Nc3ccc(F)cc3)cc2C1=O	0	0	25*
CCc1ccc(/C=C2\C(=N)N3N=C(CC(=O)N4CCCCC4)SC3=NC2=O)cc1	x	0	5
COc1ccccc1-c1ccccc1[C@@H]1[C@@H](C#N)N(C(=O)C2CCC2)[C@@H]1CO	0	-1	44*
COc1ccc(CCNC(=O)COc2cc(=O)n(C)c3ccccc23)cc1OC	x	1	2
C[C@@H]1CN([C@@H](C)CO)C(=O)c2cc(NS(C)(=O)=O)ccc2O[C@H]1CN(C)S(=O)(=O)c1cn(C)cn1	12	-2	u
Cc1ccccc1S(=O)(=O)N1C[C@@H](O)COC[C@H]2O[C@H](CC(=O)N3CCC(Cc4ccccc4)CC3)CC[C@@H]21	0	-1	68*
C[C@@H]1CN([C@@H](C)CO)C(=O)c2cc(NC(=O)CCCCCC(=O)Nc3ccccc3N)ccc2O[C@@H]1CN(C)Cc1ccncc1	x	x	-8
C[C@@H]1CN([C@H](C)CO)C(=O)c2cc(NC(=O)c3ccccc3)ccc2O[C@@H](C)CCCCO[C@H]1CN(C)Cc1ccc2c(c1)OCO2	3	2	-13
Cc1ccc(S(=O)(=O)N(C)C[C@H]2OCCCC[C@@H](C)Oc3ccc(NS(=O)(=O)c4ccc(F)cc4)cc3C(=O)N([C@H](C)CO)C[C@@H]2C)cc1	0	8	0
CO[C@@H]1CN(C)C(=O)c2cc(NC(=O)c3ccc(-c4ccccc4)cc3)ccc2OC[C@H](C)NC[C@H]1C	0	-3	-10
Cc1ccc(-c2ccc3c(c2)O[C@H](CN(C)C(=O)Nc2ccc(F)cc2)[C@H](C)CN([C@@H](C)CO)S3(=O)=O)cc1	1	10	-9
COc1ccc(NC(=O)Nc2ccc3c(c2)C(=O)N([C@@H](C)CO)C[C@@H](C)[C@H](CN(C)C(=O)Nc2ccc(F)cc2)O3)cc1	0	7	21*
CC(C)NC(=O)Nc1ccc2c(c1)C(=O)N(C)[C@H]1CC[C@H](CC(=O)NC3CCCCC3)O[C@H]1CO2	3	x	2
C/C=C/c1cnc2c(c1)C(=O)N([C@H](C)CO)C[C@H](C)[C@H](CN(C)C(=O)Nc1c(C)noc1C)O2	x	-8	-3
Cc1noc(C)c1S(=O)(=O)N(C)C[C@H]1OCCCC[C@@H](C)Oc2ccc(NC(=O)C3CCCCC3)cc2C(=O)N([C@@H](C)CO)C[C@H]1C	0	4	6
O=C(c1ccccc1[N+](=O)[O-])N1CCN(c2ccc(N3CCOCC3)nn2)CC1	58*	2	x
CO[C@@H]1CN(C)C(=O)c2ccc(NC(=O)c3ccccc3F)cc2OC[C@H](C)N(C(=O)c2ccccc2F)C[C@@H]1C	0	-1	-1
O=C(C[C@@H]1C=C[C@@H](NC(=O)CC2CC2)[C@H](CO)O1)NCC(F)(F)F	0	0	-1
COCC(=O)Nc1ccc2c(c1)C(=O)N(C)C[C@H](OC)[C@@H](C)CN(Cc1ccccc1)[C@@H](C)CO2	0	5	26*
CCCC#Cc1cnc2c(c1)C(=O)N([C@@H](C)CO)C[C@H](C)[C@@H](CN(C)C(=O)NCCC)O2	0	0	-8
Cc1ccc(-c2ccc3c(c2)O[C@@H](CN(C)Cc2ccccn2)[C@H](C)CN([C@H](C)CO)S3(=O)=O)cc1	0	9	0
